In ChEMBL document CHEMBL1158019, “A new pregnane glycoside from Dioscorea collettii var. hypoglauca” (1999):
Calls of active or inactive are those of the source. The calls are words filed in the database; no cut-off is given here.

Tests used:
[1] = test system: PC-3; assay: Cytotoxicity against human PC-3 cells after 5 days by MTT assay; format: functional, cell-based
Method in brief: (§1)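 Cells grown in RPMI 1640 with 10% heat-inactivated FCS, 100 IU/mL penicillin and 100 µg/mL streptomycin. 1000 cells seeded per well; test samples added in fresh medium 24 h later, then 5 days at 37 °C. MTT (2 mg/mL solution) added for 4 h; cells dissolved in DMSO for 10 min; A540 read. Untreated cells taken as 100% survival; IC50 from viability-concentration plots; etoposide positive control.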

[2] = test system: MDA-MB-231; assay: Cytotoxicity against human MDA-MB-231 cells after 5 days by MTT assay; format: functional, cell-based
Method in brief: as §1, with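 “FCS, penicillin/streptomycin” for “FCS, 100 IU/mL penicillin”, “and 5” for “and 100”, “µg/mL insulin.” for “µg/mL streptomycin.”, “min; absorbance read at 540 nm.” for “min; A540 read.”, “cells set” for “cells taken”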

[3] = test system: HCT-15; assay: Cytotoxicity against human HCT-15 cells after 5 days by MTT assay; format: functional, cell-based; method in brief: as §1
[4] = test system: Pyricularia; assay: Morphological deformation in Pyricularia oryzae mycelia; format: functional
Method in brief: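 Mycelia germinated from P. oryzae conidia were scored for morphological deformation. The endpoint was the minimum morphological deformation concentration (MMDC), the lowest concentration that produced deformation. Griseofulvin and fusarelin A served as positive controls.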

[5] = test system: T47D; assay: Cytotoxicity against human T47D cells after 5 days by MTT assay; format: functional, cell-based
Method in brief: as §1, with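 “FCS, penicillin/streptomycin” for “FCS, 100 IU/mL penicillin”, “and 5” for “and 100”, “µg/mL insulin.” for “µg/mL streptomycin.”, “min; absorbance read at 540 nm.” for “min; A540 read.”, “cells set” for “cells taken”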

[6] = test system: HT-29; assay: Cytotoxicity against human HT-29 cells after 5 days by MTT assay; format: functional, cell-based; method in brief: as §1
[7] = test system: LNCaP; assay: Cytotoxicity against human LNCaP cells after 5 days by MTT assay; format: functional, cell-based; method in brief: as §1

Q: For `CC(=O)[C@H]1[C@@H](OC(=O)CCC(C)CO[C@@H]2O[C@H](CO)[C@@H](O)[C@H](O)[C@H]2O)C[C@H]2[C@@H]3CC=C4C[C@@H](O[C@@H]5O[C@H](CO)[C@@H](O[C@@H]6O[C@@H](C)[C@H](O)[C@@H](O)[C@H]6O)[C@H](O)[C@H]5O[C@@H]5O[C@@H](C)[C@H](O)[C@@H](O)[C@H]5O)CC[C@]4(C)[C@H]3CC[C@@]21C` (some centres undefined) [HYPOGLAUCIN G], which Activity [1] is on record?
A: Its Activity is “inactive”.

Q: And the Activity [2]?
A: The Activity was “inactive”.

Q: What about the Activity [3] of the same compound?
A: The Activity was “inactive”.

Q: And the Activity [4]?
A: Its Activity is 135 µM.

Q: And the Activity [5]?
A: The Activity was “inactive”.

Q: What about the Activity [6] of the same compound?
A: The Activity was “inactive”.

Q: And the Activity [7]?
A: The Activity was “inactive”.

Q: With `CC(=O)C1=CC[C@H]2[C@@H]3CC=C4C[C@@H](O[C@@H]5O[C@H](CO)[C@@H](O[C@@H]6O[C@@H](C)[C@H](O)[C@@H](O)[C@H]6O)[C@H](O)[C@H]5O[C@@H]5O[C@@H](C)[C@H](O)[C@@H](O)[C@H]5O)CC[C@]4(C)[C@H]3CC[C@]12C` as the compound, how does the Activity [1] read?
A: The Activity was “inactive”.

Q: What about the Activity [2] of the same compound?
A: Its Activity is “inactive”.

Q: What about the Activity [3] of the same compound?
A: The Activity was “inactive”.

Q: What about the Activity [4] of the same compound?
A: Its Activity is 236 µM.

Q: What about the Activity [5] of the same compound?
A: Its Activity is “inactive”.

Q: What about the Activity [6] of the same compound?
A: The Activity was “inactive”.

Q: What about the Activity [7] of the same compound?
A: Its Activity is “inactive”.
